Test results reported in ChEMBL document CHEMBL1158479, “Synthesis and preliminary in vitro biological evaluation of 4-[(4-hydroxyphenyl)sulfanyl]but-3-en-2-one, a 4-mercaptophenol derivative designed as a novel bifunctional antimelanoma agent” (J Med Chem, 2009).

Columns and labels:
[1] = system: glutathione S-transferase; test: Stability assessed as half life at pH 7.4 in presence of rat glutathione S-transferase; type: ADME
[2] = system: glutathione S-transferase; test: Stability assessed as half life at pH 8 in presence of rat glutathione S-transferase; type: ADME
[3] = system: glutathione S-transferase; test: Stability assessed as half life in presence of rat glutathione S-transferase; type: ADME
[4] = Cytotoxicity against mouse B16-F1 cells at 100 uM after 48 hrs by MTT assay relative to control in presence of 1-phenyl-2-thiourea; type: functional
[5] = Cytotoxicity against mouse B16-F1 cells at 100 uM after 48 hrs by MTT assay relative to control in presence of N-acetyl-L-cysteine; type: functional
[6] = Cytotoxicity against mouse B16-F1 cells after 48 hrs by MTT assay; type: functional, cell-based
[7] = Cytotoxicity against mouse B16-F1 cells at 100 uM after 48 hrs by MTT assay relative to control; type: functional
[8] = system: glutathione S-transferase; test: Stability assessed as half life at pH 7.4 in presence of rat glutathione S-transferase in liver cytosol; type: physicochemical
How it was run: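 The GSH reaction was run at pH 7.4 with and without rat liver cytosol, which served as the glutathione S-transferase source. t1/2 was derived from the time course of reaction with GSH.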

[9] = substrate: COc1ccc(O)cc1; test: (§1) Activity of mushroom tyrosinase assessed as o-quinone formation; conditions: Agaricus bisporus
How it was run: (§2)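 Mushroom tyrosinase kinetics were run by measuring the initial rate of enzyme-catalyzed o-quinone formation over increasing substrate concentrations. Km and Vmax were derived from these rates, and kcat and kcat/Km were calculated from them.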

[10] = substrate: O=C(O)CSc1ccc(O)cc1; test: as §1; conditions: Agaricus bisporus; how it was run: as §2
[11] = substrate: O=C(O)CCSc1ccc(O)cc1; test: as §1; conditions: Agaricus bisporus; how it was run: as §2
[12] = substrate: COc1ccc(O)cc1; test: (§3) Ratio of Kcat to Km of mushroom tyrosinase; conditions: Agaricus bisporus; how it was run: as §2
[13] = substrate: O=C(O)CSc1ccc(O)cc1; test: as §3; conditions: Agaricus bisporus; how it was run: as §2
[14] = substrate: O=C(O)CCSc1ccc(O)cc1; test: as §3; conditions: Agaricus bisporus; how it was run: as §2

| half-life [1] | half-life [2] | half-life [3] | Molecule | Activity [4] | Activity [5] | Activity [7] | also measured |
| --- | --- | --- | --- | --- | --- | --- | --- |
| 38.6 min | 18.4 min | 7.24 min | CC(=O)/C=C\Sc1ccc(O)cc1 |  |  |  |  |
| 20.5 min | 6.1 min | 2.2 min | CC(=O)/C=C/Sc1ccc(O)cc1 |  |  |  |  |

Second part, the molecule before the results:

| Molecule | half-life [1] | half-life [2] | half-life [3] | Activity [4] | Activity [5] | Activity [7] | also measured |
| --- | --- | --- | --- | --- | --- | --- | --- |
| Oc1ccc(SSc2ccc(O)cc2)cc1 |  |  |  | 0% | 22.5% | 0.2% | IC50 [6]: 21.2 µM; half-life [8]: < 1 min |
| COc1ccc(O)cc1 [MEQUINOL] |  |  |  | 78.7% | 60% | 61.3% |  |
| Tyrosinase (Agaricus bisporus), O42713 (protein) MSLIATVGPTGGVKNRLNIVDFVKNEKFFTLYVRSLELLQAKEQHDYSSFFQLAGIHGLPFTEWAKERPSMNLYKAGYCTHGQVLFPTWHRTYLSVLEQILQGAAIEVAKKFTSNQTDWVQAAQDLRQPYWDWGFELMPPDEVIKNEEVNITNYDGKKISVKNPILRYHFHPIDPSFKPYGDFATWRTTVRNPDRNRREDIPGLIKKMRLEEGQIREKTYNMLKFNDAWERFSNHGISDDQHANSLESVHDDIHVMVGYGKIEGHMDHPFFAAFDPIFWLHHTNVDRLLSLWKAINPDVWVTSGRNRDGTMGIAPNAQINSETPLEPFYQSGDKVWTSASLADTARLGYSYPDFDKLVGGTKELIRDAIDDLIDERYGSKPSSGARNTAFDLLADFKGITKEHKEDLKMYDWTIHVAFKKFELKESFSLLFYFASDGGDYDQENCFVGSINAFRGTAPETCANCQDNENLIQEGFIHLNHYLARDLESFEPQDVHKFLKEKGLSYKLYSRGDKPLTSLSVKIEGRPLHLPPGEHRPKYDHTQARVVFDDVAVHVIN |  |  |  |  |  |  | Km [9]: 46.8 µM; kcat [9]: 0.24 s⁻¹; Km [10]: 22.4 µM; kcat [10]: 0.461 s⁻¹; Km [11]: 31.5 µM; kcat [11]: 0.972 s⁻¹; kcat/Km [12]: 5140; kcat/Km [13]: 20600; kcat/Km [14]: 31000 |
